Activity calls are given as the source filed them. No cut-off for these calls is given here.
Assays:
[1] = Aggregation property of the compound assessed as change in saturation transfer at 100 uM irradiated at 6.61 ppm by STD NMR spectra analysis; type: physicochemical
Outline: (§1)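 STD NMR, saturation by a train of 40 Gaussian pulses of 50 ms each; selective on-resonance irradiation at the stated ppm (TX at 7.48 ppm), off-resonance at 30 ppm, interleaved and subtracted by phase cycling. 32K points, 16 ppm width centred at 4.7 ppm, 256 scans, 16 dummy scans, 0.1 s recycle delay (~15 min); 3 Hz exponential line broadening.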

[2] = Aggregation property of the compound in NMR buffer assessed as aggregate size at 500 uM by dynamic light scattering analysis; type: physicochemical
Outline: (§2)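 Dynamic light scattering in NMR buffer, samples filtered through 0.22 μm and centrifuged 5 min at 13 500 rpm before measurement. Autocorrelation accumulated 150 s at a 173° scattering angle, in replicates of 3–5, with water viscosity used in analysis; intensity or volume size distributions reported.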

[3] = Aggregation property of the compound assessed as change in peak intensity by measuring concentration at which peak intensities deviated from the linear correlation by 1H-NMR analysis; type: physicochemical
Outline: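 Line widths, chemical shifts and peak intensities tracked; CAC taken as the concentration where intensities deviate from linear dependence, or, for line width, the minimal concentration that increases peak width.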

[4] = biological target: T1, Rap guanine nucleotide exchange factor 3 (Homo sapiens) (UniProt O95398); test: Binding affinity to human EPAC1 cAMP binding domain (149 to 318 residues) at 100 uM in presence of triton X-100 by [15N-1H]HSQC spectroscopic analysis
T1 sequence (whole entry): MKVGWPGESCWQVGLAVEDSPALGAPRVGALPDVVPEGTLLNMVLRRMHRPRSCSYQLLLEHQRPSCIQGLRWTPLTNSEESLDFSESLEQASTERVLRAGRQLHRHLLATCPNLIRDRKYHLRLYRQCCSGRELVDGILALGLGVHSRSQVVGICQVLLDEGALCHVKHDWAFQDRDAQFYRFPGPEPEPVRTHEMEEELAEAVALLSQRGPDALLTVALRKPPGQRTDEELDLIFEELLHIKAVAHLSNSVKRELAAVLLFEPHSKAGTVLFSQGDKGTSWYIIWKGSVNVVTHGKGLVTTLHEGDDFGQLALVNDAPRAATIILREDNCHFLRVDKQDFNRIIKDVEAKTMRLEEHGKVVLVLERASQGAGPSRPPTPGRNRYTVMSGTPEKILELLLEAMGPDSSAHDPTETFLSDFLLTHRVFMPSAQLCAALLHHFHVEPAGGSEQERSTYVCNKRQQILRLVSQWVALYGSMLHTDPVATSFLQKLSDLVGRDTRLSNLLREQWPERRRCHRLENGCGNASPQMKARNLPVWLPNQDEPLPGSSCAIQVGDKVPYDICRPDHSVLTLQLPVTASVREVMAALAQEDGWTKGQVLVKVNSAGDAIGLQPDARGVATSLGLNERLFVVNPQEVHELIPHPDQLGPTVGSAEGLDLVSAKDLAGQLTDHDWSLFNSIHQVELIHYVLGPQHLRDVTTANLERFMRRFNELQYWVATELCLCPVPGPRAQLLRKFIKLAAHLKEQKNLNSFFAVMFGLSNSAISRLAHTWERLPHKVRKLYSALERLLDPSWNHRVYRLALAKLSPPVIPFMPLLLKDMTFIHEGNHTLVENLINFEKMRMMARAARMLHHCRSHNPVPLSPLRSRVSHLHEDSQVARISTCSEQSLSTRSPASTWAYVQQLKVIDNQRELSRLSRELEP

[5] = Binding affinity to Triton-X 100 assessed as aggregate formation at 1:2 ratio of Triton-X 100 to compound by dynamic light scattering analysis; outline: as §2
[6] = Binding affinity to Triton-X 100 assessed as intra-molecular cross relaxation at 100 uM by NOESY spectra analysis
Outline: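 2D NOESY and ROESY of 100 μM ESI with 0.025% Triton X-100 or 500 μM ESI with 0.05% Triton X-100; 2K × 512 complex points, 12 ppm spectral width centred at 4.7 ppm, intra- and intermolecular cross-peaks mapped.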

[7] = Binding affinity to Triton-X 100 assessed as inter-molecular saturation transfer at 100 uM at 6.61 ppm by STD spectra analysis; outline: as §1
[8] = biological target: T1, Rap guanine nucleotide exchange factor 3 (Homo sapiens); test: Binding affinity to human EPAC1 cAMP binding domain (149 to 318 residues) assessed as intensity loss using aggregate form of compound by [15N-1H]HSQC spectroscopic analysis
[9] = biological target: T1, Rap guanine nucleotide exchange factor 3 (Homo sapiens); test: Binding affinity to human EPAC1 cAMP binding domain (149 to 318 residues) assessed as change in chemical shift at 50 to 250 uM using aggregate form of compound by [15N-1H]HSQC spectroscopic analysis
[10] = biological target: T2, Rap guanine nucleotide exchange factor 3 (Homo sapiens, UniProt O95398); test: Inhibition of 8-NBD-cAMP binding to human EPAC1 cAMP binding domain (149 to 318 residues) by fluorescence assay
T2 sequence (O95398 whole entry): T1 sequence (whole entry)

[11] = Reversible binding affinity to Triton-X 100 at dilution from 100 uM by 1H-NMR spectra analysis
[12] = biological target: T1, Rap guanine nucleotide exchange factor 3 (Homo sapiens); test: Binding affinity to human EPAC1 cAMP binding domain (149 to 318 residues) assessed as peak size at 50 to 200 uM by dynamic light scattering analysis; outline: as §2
[13] = biological target: T1, Rap guanine nucleotide exchange factor 3 (Homo sapiens); test: Binding affinity to human EPAC1 cAMP binding domain (149 to 318 residues) at 200 to 300 uM in presence of triton X-100 using aggregate form of compound by [15N-1H]HSQC spectroscopic analysis
[14] = Binding affinity to Triton-X 100 assessed as change in chemical shift for aggregate formation at 100 to 300 uM by 1H-NMR analysis
Albumin [15] = biological target: T3, Albumin (Homo sapiens, UniProt P02768); test: Binding affinity to human serum albumin assessed as line broadening at 100 uM by 1D 1H NMR analysis
T3 sequence (P02768 whole entry): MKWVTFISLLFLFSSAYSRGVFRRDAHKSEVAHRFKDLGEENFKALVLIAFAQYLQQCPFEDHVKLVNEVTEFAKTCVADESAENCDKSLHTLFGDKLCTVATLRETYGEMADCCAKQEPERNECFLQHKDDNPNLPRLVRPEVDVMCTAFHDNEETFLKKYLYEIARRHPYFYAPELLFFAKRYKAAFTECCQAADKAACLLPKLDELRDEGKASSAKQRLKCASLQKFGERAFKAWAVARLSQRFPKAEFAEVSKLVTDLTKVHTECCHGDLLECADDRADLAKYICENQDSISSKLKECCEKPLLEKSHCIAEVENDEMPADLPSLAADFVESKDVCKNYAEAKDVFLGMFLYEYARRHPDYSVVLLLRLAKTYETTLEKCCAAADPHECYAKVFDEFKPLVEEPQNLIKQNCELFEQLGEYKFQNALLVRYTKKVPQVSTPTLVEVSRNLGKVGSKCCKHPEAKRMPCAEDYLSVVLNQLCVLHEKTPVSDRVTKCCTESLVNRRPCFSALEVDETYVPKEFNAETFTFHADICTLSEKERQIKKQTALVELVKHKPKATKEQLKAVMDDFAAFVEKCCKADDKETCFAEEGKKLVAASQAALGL

Albumin [16] = biological target: T3, Albumin; test: Displacement of [13C]oleic acid from human serum albumin by CH-HSQC spectra analysis
Outline: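 Fatty-acid-free recombinant HSA at 250 μM in sodium phosphate buffer (20 mM NaPO4, pH 7.6, 50 mM NaCl, D2O), 37 °C for 30 min. 13C-oleic acid (100 mM stock in DMSO-d6, warmed to 50 °C for 10 min) added to 1.5 mM, then 2 h at 37 °C. CH-HSQC at 298 K; loss of site-specific cross-peaks A–H scored.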

Albumin [17] = biological target: T3, Albumin; test: Displacement of dansylated phenylalanine from human serum albumin by fluorescence assay; details: read-out: Kd(app)
Outline: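 Competition of ligand against 100 μM dansyl-phenylalanine (binds Sudlow sites 1 and 2) bound to 2.5 μM HSA. Excitation 370 nm, emission 480 nm. Fractional saturation modelled with two sites, free HSA assumed negligible; least-squares fit with no further ESI sites, giving maximum apparent dissociation constants.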

Albumin [18] = biological target: T3, Albumin; test: Binding affinity to human serum albumin assessed as inhibition of compound aggregation at 500 uM by surface plasmon resonance analysis

## CC(C)(C)c1cc(C(=O)/C(C#N)=N/Nc2cccc(Cl)c2)no1
[1]
  Activity: Not Active
[2]
  Activity: 90 to 600 nm
[3]
  Activity: 150 µM
[4]
  Activity: Active
[5]
  Activity: Active
[6]
  Activity: Active
[7]
  Activity: Active
[8]
  Activity: Active
[9]
  Activity: Active
[10]
  Kd: 20 µM
[11]
  Activity: Active
[12]
  Activity: < 5 nm
[13]
  Activity: Active
[14]
  Activity: Active
Albumin [15]
  Activity: Active
Albumin [16]
  Activity: Active
Albumin [17]
  Kd: 99 nM
Albumin [18]
  inhibition (INH): Not Active
